In ChEMBL document CHEMBL5058577, “EUbOPEN Chemogenomics Library 2 (Multiplex)” (2022):

Test system: U2OS
Test: Multiplex assay against U2OS
Format: toxicity, cell-based
Conditions: human
Outline: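 Phenotypes for tubulin, mitochondrial mass and membrane permeability are expressed as per cents of healthy-nucleus cells. Cells were stained live at seeding with Hoechst33342, BioTracker Green Microtubule Cytoskeleton Dye, MitoTracker Red and Annexin V Alexa Fluor 680, then imaged after compound addition on a CQ1 microscope at 37°C and 5% CO2. Machine-learning gating in CellPathfinder separated Hoechst high-intensity objects from normal cells, divided normal cells by nuclear state (healthy, pyknosed, fragmented) and divided pyknosed cells into mitotic or apoptotic.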

[1] = 12 h, 1 µM, compound concentration 1 uM, replicate 1
[2] = 12 h, 1 µM, compound concentration 1 uM, replicate 2
[3] = 12 h, 10 µM, compound concentration 10 uM, replicate 1
[4] = 12 h, 10 µM, compound concentration 10 uM, replicate 2
[5] = 24 h, 1 µM, compound concentration 1 uM, replicate 1
[6] = 24 h, 1 µM, compound concentration 1 uM, replicate 2
[7] = 24 h, 10 µM, compound concentration 10 uM, replicate 1
[8] = 24 h, 10 µM, compound concentration 10 uM, replicate 2
[9] = 48 h, 1 µM, compound concentration 1 uM, replicate 1
[10] = 48 h, 1 µM, compound concentration 1 uM, replicate 2
[11] = 48 h, 10 µM, compound concentration 10 uM, replicate 1
[12] = 48 h, 10 µM, compound concentration 10 uM, replicate 2

CCCOc1ccc2[nH]cc(C3=CCNCC3)c2n1.Cl
Population Apoptotic (%) [1]: 80%
Population Fragmented Nuclei (%) [1]: 31%
Population Healthy Nuclei (%) [1]: 58%
Population Hoechst High Intensity Objects (%) [1]: 2%
Population Membrane Permeable-Phenotype (%) [1]: 2%
Population Mitochondria Different-Phenotype (%) [1]: 1%
Population Mitotic Cells (%) [1]: 19%
Population Normal (%) [1]: 97%
Population Pyknosed Nuclei (%) [1]: 9%
Population Tubulin-Different-Phenotype (%) [1]: 1%
Total Cell Count [1]: 218
Population Apoptotic (%) [2]: 87%
Population Fragmented Nuclei (%) [2]: 13%
Population Healthy Nuclei (%) [2]: 78%
Population Hoechst High Intensity Objects (%) [2]: 1%
Population Membrane Permeable-Phenotype (%) [2]: 11%
Population Mitochondria Different-Phenotype (%) [2]: 7%
Population Mitotic Cells (%) [2]: 12%
Population Normal (%) [2]: 98%
Population Pyknosed Nuclei (%) [2]: 8%
Population Tubulin-Different-Phenotype (%) [2]: 5%
Total Cell Count [2]: 98
Population Apoptotic (%) [3]: 86%
Population Fragmented Nuclei (%) [3]: 24%
Population Healthy Nuclei (%) [3]: 66%
Population Hoechst High Intensity Objects (%) [3]: 4%
Population Membrane Permeable-Phenotype (%) [3]: 6%
Population Mitochondria Different-Phenotype (%) [3]: 5%
Population Mitotic Cells (%) [3]: 13%
Population Normal (%) [3]: 96%
Population Pyknosed Nuclei (%) [3]: 8%
Population Tubulin-Different-Phenotype (%) [3]: 3%
Total Cell Count [3]: 275
Population Apoptotic (%) [4]: 60%
Population Fragmented Nuclei (%) [4]: 17%
Population Healthy Nuclei (%) [4]: 74%
Population Hoechst High Intensity Objects (%) [4]: 0%
Population Membrane Permeable-Phenotype (%) [4]: 12%
Population Mitotic Cells (%) [4]: 40%
Population Normal (%) [4]: 100%
Population Pyknosed Nuclei (%) [4]: 7%
Population Tubulin-Different-Phenotype (%) [4]: 6%
Total Cell Count [4]: 134
Population Apoptotic (%) [5]: 70%
Population Fragmented Nuclei (%) [5]: 27%
Population Healthy Nuclei (%) [5]: 61%
Population Hoechst High Intensity Objects (%) [5]: 1%
Population Membrane Permeable-Phenotype (%) [5]: 6%
Population Mitochondria Different-Phenotype (%) [5]: 1%
Population Mitotic Cells (%) [5]: 29%
Population Normal (%) [5]: 98%
Population Pyknosed Nuclei (%) [5]: 10%
Population Tubulin-Different-Phenotype (%) [5]: 3%
Total Cell Count [5]: 252
Population Apoptotic (%) [6]: 90%
Population Fragmented Nuclei (%) [6]: 18%
Population Healthy Nuclei (%) [6]: 73%
Population Hoechst High Intensity Objects (%) [6]: 2%
Population Membrane Permeable-Phenotype (%) [6]: 3%
Population Mitochondria Different-Phenotype (%) [6]: 3%
Population Mitotic Cells (%) [6]: 9%
Population Normal (%) [6]: 97%
Population Pyknosed Nuclei (%) [6]: 8%
Population Tubulin-Different-Phenotype (%) [6]: 2%
Total Cell Count [6]: 138
Population Apoptotic (%) [7]: 92%
Population Fragmented Nuclei (%) [7]: 25%
Population Healthy Nuclei (%) [7]: 66%
Population Hoechst High Intensity Objects (%) [7]: 3%
Population Membrane Permeable-Phenotype (%) [7]: 5%
Population Mitochondria Different-Phenotype (%) [7]: 3%
Population Mitotic Cells (%) [7]: 7%
Population Normal (%) [7]: 96%
Population Pyknosed Nuclei (%) [7]: 8%
Population Tubulin-Different-Phenotype (%) [7]: 3%
Total Cell Count [7]: 323
Population Apoptotic (%) [8]: 72%
Population Fragmented Nuclei (%) [8]: 14%
Population Healthy Nuclei (%) [8]: 78%
Population Hoechst High Intensity Objects (%) [8]: 0%
Population Membrane Permeable-Phenotype (%) [8]: 11%
Population Mitochondria Different-Phenotype (%) [8]: 2%
Population Mitotic Cells (%) [8]: 27%
Population Normal (%) [8]: 99%
Population Pyknosed Nuclei (%) [8]: 6%
Population Tubulin-Different-Phenotype (%) [8]: 4%
Total Cell Count [8]: 162
Population Apoptotic (%) [9]: 91%
Population Fragmented Nuclei (%) [9]: 19%
Population Healthy Nuclei (%) [9]: 69%
Population Hoechst High Intensity Objects (%) [9]: 2%
Population Membrane Permeable-Phenotype (%) [9]: 5%
Population Mitochondria Different-Phenotype (%) [9]: 3%
Population Mitotic Cells (%) [9]: 8%
Population Normal (%) [9]: 97%
Population Pyknosed Nuclei (%) [9]: 10%
Population Tubulin-Different-Phenotype (%) [9]: 1%
Total Cell Count [9]: 350
Population Apoptotic (%) [10]: 75%
Population Healthy Nuclei (%) [10]: 74%
Population Membrane Permeable-Phenotype (%) [10]: 9%
Population Mitotic Cells (%) [10]: 25%
Population Pyknosed Nuclei (%) [10]: 6%
Population Tubulin-Different-Phenotype (%) [10]: 3%
Total Cell Count [10]: 183
Population Apoptotic (%) [11]: 100%
Population Fragmented Nuclei (%) [11]: 18%
Population Healthy Nuclei (%) [11]: 75%
Population Hoechst High Intensity Objects (%) [11]: 4%
Population Membrane Permeable-Phenotype (%) [11]: 5%
Population Mitochondria Different-Phenotype (%) [11]: 2%
Population Mitotic Cells (%) [11]: 0%
Population Normal (%) [11]: 95%
Population Pyknosed Nuclei (%) [11]: 6%
Population Tubulin-Different-Phenotype (%) [11]: 3%
Total Cell Count [11]: 423
Population Apoptotic (%) [12]: 94%
Population Fragmented Nuclei (%) [12]: 13%
Population Healthy Nuclei (%) [12]: 78%
Population Hoechst High Intensity Objects (%) [12]: 0%
Population Membrane Permeable-Phenotype (%) [12]: 6%
Population Mitochondria Different-Phenotype (%) [12]: 3%
Population Mitotic Cells (%) [12]: 5%
Population Normal (%) [12]: 99%
Population Pyknosed Nuclei (%) [12]: 7%
Total Cell Count [12]: 243
